# In ChEMBL document CHEMBL4513216, “Probing the Open Global Health Chemical Diversity Library for Multistage-Active Starting Points for Next-Generation Antimalarials” (ACS Infect Dis, 2020):
# Experiment: Toxicity liver stage against HepG2, at 10uM
# Type: cell-based
# Design: test concentration 10 uM, cell line HepG2-A16-CD81EGFP
# Details: human, HepG2-A16-CD81EGFP cells; read-out: INHIBITION
# Outline: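 Uninfected HepG2-A16-CD81EGFP cells, 3 × 10^3 per well, 1536-well, plated on prespotted compound at 10 μM final, parasite-free screening media added to match infected plates; puromycin 10 μM positive, DMSO 0.5% negative; run in parallel with 48 h PbLuc assay at 37 °C, 5% CO2; viability by CellTiter-Glo luminescence, normalized to controls.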
row,Structure (SMILES),cytotoxicity at 10 µM
1,Cc1cnc(N2CCC3(CC2)CC(NS(C)(=O)=O)CO3)nc1 (configuration not stated),2.87%
2,CCC1COCCN1C(=O)NCc1nccn1Cc1ccccc1 (configuration not stated),-0.457%
3,CN(Cc1cn2ccccc2n1)C1CCCN(c2cccnn2)C1 (configuration not stated),-9.78%
4,COc1ccccc1-c1ccc(NCc2cn3c(n2)SCC3)nn1,8.62%
5,CC(C)(C)c1nccc(N2CCN(C3CCS(=O)(=O)C3)CC2)n1 (configuration not stated),1.05%
6,O=C1C(Sc2cnn[nH]2)CCCN1c1ccccc1F (configuration not stated),24.9%
7,Cc1ccc(Cc2cnc(NC(=O)C3CNC(=O)N3)s2)cc1F (configuration not stated),1.11%
8,CC(C)c1noc(CCC(=O)NCC2CCC(C(N)=O)CC2)n1 (configuration not stated),-31.6%
9,CC(C)N(CCNC(=O)N1CCCC(N(C)C)C1)C1CC1 (configuration not stated),-0.211%
10,Cc1ccc(S(=O)(=O)N2CCC3(CC(C(=O)NCC(C)C)=NO3)C2)cc1 (configuration not stated),-0.819%
11,COc1ccc(CN2CCC[C@H]2c2nc(-c3cncnc3N)no2)cc1,-57%
12,CN(CCc1ccncc1)C1CCCN(Cc2noc(C3CC3)n2)C1 (configuration not stated),8.66%
13,Cn1ncc(NCc2cccc(OCC(F)(F)F)c2)c(Cl)c1=O,22.1%
14,CN1C(=O)COc2cc(NC(=O)CCc3nc4cccnc4[nH]3)ccc21,-4.13%
15,Cc1nc(CN(C)C2CCN(CC3CCCC3)C2)no1 (configuration not stated),-5%
16,N#CC1(C(=O)Nc2ccc(OC(F)F)cc2)CCCC1,-11.1%
17,COCCn1ccc(=O)c(OCC(=O)Nc2cccc(OC)c2)c1C,-2.74%
18,O=C(c1ncccn1)N1C[C@@H]2COC[C@]2(COc2cccnc2)C1,-91.5%
19,Cc1cn2nc(N3CCCC3Cn3cncn3)sc2n1 (configuration not stated),-18.3%
20,CC(O)CN1CCC(CNCc2ccccc2Cl)CC1 (configuration not stated),-11.9%
21,COc1ccccc1CCNC(=O)CC1(Cn2cnnn2)CCCCC1,11.3%

row,Structure (SMILES),cytotoxicity at 10 µM
1,O=C(C1CCCN(C2CCOCC2)C1)N1CCc2ncccc2C1 (configuration not stated),4.21%
2,CCOc1ccc(CNCC(O)c2ccccc2)cc1Cl (configuration not stated),-3.4%
3,Cn1cnnc1C1CCCN(C(=O)c2cc(-c3ccccc3)on2)C1 (configuration not stated),7.36%
4,CCOc1ccc2c(c1)CN(Cc1nc3c(cnn3C)c(=O)[nH]1)CC2,-0.373%
5,COCC1CN(C(=O)COc2ccccc2)Cc2cn(C)nc21 (configuration not stated),0.55%
6,CCCN1CCC(Nc2nc(CC)ns2)CC1,-2.59%
7,CCc1nc(CN2CCCN(c3ncnc4ccsc34)CC2)no1,64.5%
8,C[S+]([O-])CCCNC(=O)c1cc(Br)c2c(c1)OCCO2 (configuration not stated),16.9%
9,c1ccc2oc(N3CCn4c(nnc4C4CC4)C3)nc2c1,7.41%
10,CO[C@@H]1CC[C@H]2[C@H]1OCCN2C(=O)COc1ccc(C)cc1,-99%
11,CCC[C@@H]1CN(C(=O)c2c(F)ccc(OC)c2F)C[C@H]1C(=O)O,0.542%
12,CCCc1cc(=O)[nH]c(-c2ccccc2CN(C)CCC(C)C)n1,3.53%
13,O=C(CC1CC1)N[C@@H]1CN(Cc2ccc(F)cc2)C[C@@H]2CCCO[C@@H]21,14.9%
14,CC(Nc1cnn(C)c(=O)c1Cl)c1ccc(F)c(F)c1 (configuration not stated),31.3%
15,CCCc1nnc2sc(C3CCN(CC)CC3)nn12,4.6%
16,Cc1nn(CC(=O)N2CCN(c3ccccc3F)CC2)c(C)c1Cl,-12.6%
17,Cc1nc(C2CCCN(C(=O)c3c(C)nn4cccnc34)C2)no1 (configuration not stated),-7.62%
18,CC(C)CC(=O)NS(=O)(=O)c1ccc(C#N)cc1C(F)(F)F,-8.64%
19,CC(CO)Nc1ccc(-c2nc(Cc3ccc(F)cc3)no2)cn1 (configuration not stated),-11.9%
20,CCCn1nccc1C(=O)Nc1nc(C)c(C)s1,-6.19%
21,COc1ccc(Cl)cc1CC(=O)N1CCN(CC(C)O)CC1 (configuration not stated),-17.1%

row,Structure (SMILES),cytotoxicity at 10 µM
1,CNc1oc(-c2ccc(OC)c(S(=O)(=O)N3CCCC3)c2)nc1C#N,3.33%
2,Cc1nc(CN2CCCC3(CCN(c4cccnc4)C3=O)C2)cs1 (configuration not stated),0.574%
3,COc1cc(NCc2c(C)noc2C)c(OC)cc1Cl,47%
4,Cn1c(C2CC2)nc2c1CCN(Cc1nc3ccccc3s1)C2,-4.69%
5,COCC(C)(C)NS(=O)(=O)C1CS(=O)(=O)c2ccccc21 (configuration not stated),4.22%
6,COc1cccc(S(=O)(=O)CCN2CCCC2c2ccc[nH]2)c1 (configuration not stated),-3.89%
7,Cc1ccccc1CNC(=O)CN1CCCC(Cc2nccn2C)C1 (configuration not stated),-15.4%
8,CC(=O)N1CCC2(CCN(Cc3ccc(Cl)c(C(F)(F)F)c3)CC2)C1,-81.9%
9,CN(C)C(=O)COc1ccccc1CNC1CCc2ncnn2C1 (configuration not stated),5.38%
10,CN1CC[C@H]2CN(C(=O)COCc3nc4cc(F)ccc4[nH]3)C[C@H]21,2.77%
11,Cc1cc(CNc2cncc(C(=O)N(C)C)n2)c2[nH]c(C)c(C)c2c1,-12.2%
12,CC(C)c1nccn1CCCNC(=O)c1ccc(N(C)C)nc1,15.7%
13,O=C(c1cncnc1)N1C[C@@H]2CC[C@H](Oc3cccc(F)c3)[C@@H]2C1,-17.1%
14,CCn1nc(C)c(C(C)Nc2cc(C3CCNCC3)nc(C)n2)c1C (configuration not stated),2.38%
15,Cc1ccccc1C(=O)NCc1ccnc(N(C)C)c1,-8.84%
16,O=C(COc1coc(CN2CCCC2)cc1=O)Nc1cc(Cl)ccc1Cl,-1.71%
17,O=C(NCCOc1ccc(F)cc1)C1CCCN(C(=O)C2CC2)C1 (configuration not stated),0.856%
18,CC(C)c1nccc([C@H]2C[C@@H]3CCN(Cc4ccoc4)C[C@H]3O2)n1,-4.45%
19,CCOc1ccc(OC2CCCN(c3cnn(C)c3)C2=O)cc1 (configuration not stated),0.118%
20,COc1ccc(NC(=O)N2CCCC2c2ccco2)c(OC)c1 (configuration not stated),10.8%
21,CCn1cnnc1C1CCN(C(=O)COc2ccccc2)CC1,1.3%

row,Structure (SMILES),cytotoxicity at 10 µM
1,CCC1CN(C(=O)c2ccccc2N(C)C)CCN1C(C)C (configuration not stated),-0.238%
2,CN(Cc1ccc(Cl)s1)C(=O)COc1cccc(C(N)=O)c1,-2.83%
3,Cc1ccc(C(=O)N2CCC3(CCC(C(=O)NCC4CC4)O3)CC2)o1 (configuration not stated),6.85%
4,O=C(CN1CC(c2nc(Cc3ccccc3)no2)C1)NCC1CCCO1 (configuration not stated),-6.06%
5,N#Cc1ncn(CCC(=O)Nc2cc(Cl)ccc2Cl)n1,-161%
6,Cc1cnn(CCNC(C)C(=O)Nc2ccc(Cl)cn2)c1 (configuration not stated),0.858%
7,COCCc1noc(CN(C)C(=O)C2COc3ccccc3C2)n1 (configuration not stated),8.63%
8,CC(C)c1cc2c(s1)NC(c1ccccn1)NC2=O (configuration not stated),-0.378%
9,COCCCN(Cc1cc(O)nc2ccccc12)C(=O)NC(C)C,0.829%
10,c1ccc(CNc2ccccc2N2CCCC2)nc1,10.9%
11,CCN1CCN(C(=O)C(C)n2cc(Br)cn2)CC1 (configuration not stated),6.39%
12,O=C(NCc1ccc2[nH]c(=O)[nH]c2c1)c1ccc(CN2CCCC2)o1,-0.987%
13,COc1cc(OC)cc(C2SCC(=O)Nc3ccsc32)c1 (configuration not stated),-1.16%
14,CCCN1CCC(NCc2cccc(CN3CCOC(C)C3)c2)CC1 (configuration not stated),-13%
15,CC(CO)(CO)NC(=O)C1CCC(=O)N(Cc2ccc(Cl)cc2)C1 (configuration not stated),-4.71%
16,CNC(=O)NCC(=O)N(C)C(c1ccc(Cl)cc1)c1cccnc1 (configuration not stated),9.61%
17,COc1ccc(Cl)cc1NCC(=O)NCCNc1cnccn1,-11.4%
18,CCC(NC(=O)C1CCN(C(C)C)CC1)c1cn2cccnc2n1 (configuration not stated),-6.21%
19,O=C(CN1CCCC1Cn1cncn1)NCCOc1ccccc1 (configuration not stated),-7.52%
